Here are results for five compounds from ChEMBL document CHEMBL1159310, “Indole and beta-carboline alkaloids from Geissospermum sericeum” (J Nat Prod, 2002).

In one test the test system is KB. Nature of the test: Cytotoxicity against human KB cells after 48 hrs by MTT assay. It counts as cell-based. Put shortly: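 Human KB cells (0.5 × 10^6 viable cells/mL in RPMI 1640 with 20% FCS) added to compound diluted in RPMI 1640 from […] DMSO stocks; 48 h at 37 °C. MTT (5 mg/mL) added for 15 min, supernatant discarded, cells solubilised in DMSO plus Sørensen's glycine buffer pH 10.5; OD read at 570 nm; IC50 by curve fitting.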

For test [1], the system named is Plasmodium falciparum. Description: Antiplasmodial activity against chloroquine-sensitive Plasmodium falciparum T9-96. It counts as functional, organism-based.
Test [2] concerns Plasmodium falciparum. Description: Antiplasmodial activity against chloroquine-resistant Plasmodium falciparum K1. In kind it is functional, organism-based.
Test [3] has as its system Plasmodium falciparum. Description: Selectivity for Plasmodium falciparum K1 to Plasmodium falciparum T9-96 as IC50 ratio. In kind it is functional.

Turning to `CCN(CC)CCCC(C)Nc1ccnc2cc(Cl)ccc12` (centres undefined) [CHLOROQUINE], in the test with KB, the IC50 – broadly, the concentration needed to halve the response being measured – was 20.4 µM.

As to `CC[C@@H]1CN2CC[C@]34c5ccccc5N[C@H]3[C@@H](CO)[C@H]1C[C@H]24` [GEISSOSCHIZOLINE], the IC50 with Plasmodium falciparum [1], with KB and with Plasmodium falciparum [2] was more than 40 µM each time.

As to `CC[C@@H]1CN2CC[C@@]34C(=Nc5ccccc53)[C@@H](CO)[C@H]1C[C@H]24`, the values for the concentration for half-maximal inhibition (IC50) with Plasmodium falciparum [1], in the test with KB and with Plasmodium falciparum [2] were 35.4 µM, more than 40 µM and 27.3 µM, respectively.

On to `CCc1ccc2c3[nH]c4ccccc4c3cc[n+]2c1.[Cl-]` [FLAVOPEREIRINE], for which the figures for the IC50 in the test on Plasmodium falciparum [1], with KB and in the test on Plasmodium falciparum [2] were 1.83 µM, 10.7 µM and 11.5 µM, respectively. Also, the “Ratio IC50” value with Plasmodium falciparum [3] was 6.3.

Take `CC[C@@H]1C[N+]2([O-])CC[C@]34c5ccccc5N[C@H]3[C@@H](CO)[C@H]1C[C@@H]42` (some centres undefined): the IC50 in the test on Plasmodium falciparum [1], with KB and in the test on Plasmodium falciparum [2] was more than 40 µM each time.
